Experiment [1] is described as follows: Cytotoxicity against human DuCaP cells after 72 hrs by AlamarBlue end point assay. The format is functional, cell-based. The gist of the method:
(§1)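 Cells in phenol-red-free RPMI-1640 at 37 °C, 5% CO2, with 5% FBS (DuCaP 10% FBS). Seeded per well for 24 h: LNCaP 4000, C4-2B 3000, DuCaP 15 000, BPH-1 3000, WPMY-1 2000. Compounds in DMSO were diluted in medium (final DMSO 0.3%). After 72 h, metabolic activity was read by AlamarBlue. Controls were a DMSO equivalent and vinblastine 25 nM.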

Experiment [2] relates to LNCaP. The experiment is described as follows: Cytotoxicity against human LNCAP cells after 72 hrs by AlamarBlue end point assay. In kind it is functional, cell-based. The method, boiled down:
as §1

A short description of experiment [3]: Cytotoxicity against human WPMY-1 cells after 72 hrs by AlamarBlue end point assay. The format is cell-based. The settings on record: WPMY-1, 72 h. The gist of the method:
as §1

A short description of experiment [4]: Cytotoxicity against human BPH1 cells after 72 hrs by AlamarBlue end point assay. The format is cell-based. The settings on record: BPH-1, 72 h. The gist of the method:
as §1

The nature of experiment [5]: Cytotoxicity against human C4-2B cells after 72 hrs by AlamarBlue end point assay. The format is functional, cell-based. The conditions noted are these: LNCaP C4-2B. The gist of the method:
as §1

In experiment [6] the test system is LNCaP. Put plainly: Cytotoxicity against human LNCAP cells assessed as decrease in cell confluence measured every 2 hrs for 72 hrs by real-time live-cell imaging analysis relative to DMSO control. In kind it is functional, cell-based. The method, boiled down:
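LNCaP cells in phenol-red-free RPMI-1640 with 5% FBS were seeded at 4000 per well for 24 h. They were then treated with compounds diluted from DMSO (final DMSO 0.3%). The IncuCyte live-cell imager took images every 2 h for 72 h, and growth was tracked as increasing confluence. Controls were a DMSO equivalent and vinblastine 25 nM.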

Experiment [7] relates to LNCaP. Put plainly: Selectivity index, ratio of IC50 for human BPH1 cells to IC50 for human LNCAP cells. The format is functional.
For experiment [8], the system named is LNCaP. The experiment is described as follows: Selectivity index, ratio of IC50 for human WPMY-1 cells to IC50 for human LNCAP cells. In kind it is functional.

For the molecule `C=C1C[C@]23C[C@H](O)[C@]4(O)[C@@]5(C)C[C@H](O)C[C@]46C([C@H]2[C@H]1[C@@H](OC(=O)/C(C)=C/C)[C@@H](OC(=O)c1ccccc1)[C@H]36)N(C)C5` (stereo partly drawn), the IC50 turned out to be 154 nM in experiment [1]; 190 nM in experiment [2]; 140 nM in experiment [3]; 236 nM in experiment [4]; 205 nM in experiment [5].

As for `C=C1C[C@]23C[C@H](O)[C@]4(O)[C@@]5(C)C[C@H](O)C[C@]46C([C@H]2[C@H]1[C@@H](OC(=O)/C(C)=C/C)[C@@H](OC(=O)/C(C)=C/C)[C@H]36)N(C)C5` (stereo partly drawn), the IC50 in experiment [1] stood at 86.9 nM; in experiment [2] it was 27.2 nM; in experiment [3], 48.2 nM; in experiment [4] it was 29.6 nM; in experiment [5] it was 45 nM.

As to `C=C1C[C@@]23[C@H]4[C@H](OC(=O)/C(C)=C/C)[C@H](OC(=O)/C(C)=C/C)[C@@H]1[C@@H]2C1N(C)C[C@]2(C)C[C@H](O)C[C@@]14[C@]2(O)[C@@H](O)[C@@H]3O` (stereo partly drawn), the IC50 in experiment [1] stood at 55.7 nM; in experiment [2], 50.8 nM; in experiment [3], 86 nM; in experiment [4] it was 64.3 nM; in experiment [5] it was 93.8 nM.

In the case of `C=C1C[C@]23C[C@H](OC(C)=O)[C@]4(O)[C@@]5(C)C[C@H](O)C[C@]46C([C@H]2[C@H]1[C@@H](OC(=O)/C(C)=C/C)[C@@H](OC(=O)/C(C)=C/C)[C@H]36)N(C)C5.O=C(O)C(F)(F)F` (stereo partly drawn), the Activity result in experiment [6] was “Dose-dependent effect”. The IC50 was determined as 8.7 nM in experiment [1]; 3.1 nM in experiment [2]; 6.6 nM in experiment [3]; 11.5 nM in experiment [4]; 6.2 nM in experiment [5]. In addition, the Ratio IC50 is 3.7 in experiment [7] and 2.1 in experiment [8].

For the molecule `C=C1C[C@@]23[C@H]4[C@H](OC(=O)/C(C)=C/CO)[C@H](OC(=O)/C(C)=C/C)[C@@H]1[C@@H]2C1N(C)C[C@]2(C)C[C@H](O)C[C@@]14[C@]2(O)[C@@H](O)[C@@H]3O` (stereo partly drawn), the IC50 in experiment [1] amounted to 70.7 nM; in experiment [2] it was 72.6 nM; in experiment [3], 155 nM; in experiment [4], 134 nM; in experiment [5] it was 135 nM.

Turning to `C=C1C[C@@]23[C@H]4[C@H](OC(=O)c5ccccc5)[C@H](OC(=O)/C(C)=C/C)[C@@H]1[C@@H]2C1N(C)C[C@]2(C)C[C@H](O)C[C@@]14[C@]2(O)[C@@H](O)[C@@H]3O` (stereo partly drawn), the IC50 in experiment [1] came out at 4.1 nM; in experiment [2] it was 6.7 nM; in experiment [3], 4.9 nM; in experiment [4], 9.2 nM; in experiment [5], 5.2 nM.

For `C=C1C[C@]23C[C@H](O)[C@]4(O)[C@@]5(C)C[C@H](O)C[C@]46C([C@H]2[C@H]1[C@@H](OC(=O)/C(C)=C/C)[C@@H](OC(=O)/C(C)=C/CO)[C@H]36)N(C)C5` (stereo partly drawn), the IC50 came to 355 nM in experiment [1]; 379 nM in experiment [2]; 328 nM in experiment [3]; 177 nM in experiment [4]; 340 nM in experiment [5].

For `C=C1C[C@]23C[C@H](OC(C)=O)[C@]4(O)[C@@]5(C)C[C@H](O)C[C@]46C([C@H]2[C@H]1[C@@H](OC(=O)/C(C)=C/C)[C@@H](OC(=O)/C(C)=C/CO)[C@H]36)N(C)C5` (stereo partly drawn), the IC50 in experiment [1] is 9.9 nM; in experiment [2], 10.9 nM; in experiment [3] it was 9.6 nM; in experiment [4], 11.4 nM; in experiment [5] it was 7 nM.

As for `CC[C@]1(O)C[C@@H]2CN(CCc3c([nH]c4ccccc34)[C@@](C(=O)OC)(c3cc4c(cc3OC)N(C)[C@H]3[C@@](O)(C(=O)OC)[C@H](OC(C)=O)[C@]5(CC)C=CCN6CC[C@]43[C@@H]65)C2)C1` [VINBLASTINE], the IC50 in experiment [1] came out at 3.7 nM; in experiment [2], 3.2 nM; in experiment [3] it was 4.2 nM; in experiment [4] it was 3.8 nM; in experiment [5], 2.4 nM.

(Values after ChEMBL document CHEMBL3758141, “Cytotoxic C20 Diterpenoid Alkaloids from the Australian Endemic Rainforest Plant Anopterus macleayanus” (J Nat Prod, 2015).)
